In ChEMBL document CHEMBL1151952, “Biologically active cannabinoids from high-potency Cannabis sativa” (J Nat Prod, 2009):

How the values were obtained:
[1] = system: Mycobacterium intracellulare; assay: Antibacterial activity against Mycobacterium intracellular ATCC 23068 after 68 to 72 hrs by alamar blue assay; assay type: functional, organism-based
[2] = system: Vero; assay: Cytotoxicity against african green monkey Vero cells up to 10 ug/mL by neutral red method; assay type: cell-based; conditions: chlorocebus sabaeus
[3] = system: Candida albicans; assay: Antifungal activity against Candida albicans ATCC 90028 after 18 to 24 hrs by alamar blue assay; assay type: functional, organism-based
[4] = system: Escherichia coli; assay: Antibacterial activity against Escherichia coli ATCC 35218 after 18 to 24 hrs by alamar blue assay; assay type: functional, organism-based
[5] = system: Leishmania donovani; assay: Antileishmanial activity against Leishmania donovani; assay type: functional, organism-based
Procedure, shortened: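 Leishmania donovani assay; IC50 and IC90 are the test concentrations that kill 50% and 90% of cells, relative to solvent controls.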

[6] = system: Staphylococcus aureus; assay: Antibacterial activity against methicillin-resistant Staphylococcus aureus ATCC 33591 after 18 to 24 hrs by alamar blue assay; assay type: functional, organism-based
[7] = system: Plasmodium falciparum; assay: Antiplasmodial activity against Plasmodium falciparum W2; assay type: functional, organism-based
[8] = system: Plasmodium falciparum; assay: Antiplasmodial activity against Plasmodium falciparum D6; assay type: functional, organism-based
[9] = system: Staphylococcus aureus; assay: Antibacterial activity against Staphylococcus aureus ATCC 29213 by alamar blue assay; assay type: functional, organism-based
[10] = system: Pichia kudriavzevii; assay: Antifungal activity against Candida krusei ATCC 6258 by alamar blue assay; assay type: functional, organism-based
[11] = Mycobacterium intracellulare, ATCC 23068, read-out: IC50
[12] = Candida albicans, ATCC 90028, read-out: IC50
[13] = Plasmodium falciparum, W2, read-out: IC50
[14] = Plasmodium falciparum, D6, read-out: IC50
[15] = Staphylococcus aureus, ATCC 29213, read-out: IC50

SMILES: CCCCCc1cc(O)c2c(c1)OC(C)(C)c1cc(O)c(C)cc1-2
- IC50 [1, 11]: 30.6 µM
- Activity [2]: Non-toxic
- IC50 [3, 12]: 4.6 µM
- IC50 [4]: Not Active

SMILES: CCCCCc1cc(O)c(C/C=C(\C)CCC=C(C)C)c(OC(C)=O)c1O
- IC50 [1]: Not Active
- IC50 [5]: 10.7 µM
- IC90 [5]: 18.7 µM
- Activity [2]: Non-toxic
- IC50 [3]: Not Active
- IC50 [4]: Not Active
- IC50 [6]: 53.4 µM
- IC50 [7, 13]: 6.7 µM
- IC50 [8, 14]: 7.2 µM
- IC50 [9]: Not Active

SMILES: CCCCCc1c(C/C=C(\C)CCC=C(C)C)c(O)cc(O)c1OC(C)=O
- IC50 [1]: Not Active
- IC50 [5]: 42.7 µM
- IC90 [5]: 85.4 µM
- Activity [2]: Non-toxic
- IC50 [3]: Not Active
- IC50 [4]: Not Active
- IC50 [6]: 6.7 µM
- IC50 [7]: Not Active
- IC50 [10]: 53.4 µM
- IC50 [8]: Not Active
- IC50 [9, 15]: 12.2 µM

SMILES: CCCCCc1cc(O)c2c(c1OC(C)=O)OC(C)(CCC=C(C)C)C=C2 (racemic)
- IC50 [5]: 40.3 µM
- IC90 [5]: 91.3 µM
- Activity [2]: Non-toxic
- IC50 [7, 13]: 4 µM
- IC50 [8, 14]: 7.2 µM

SMILES: C=C(C)C(O)CCC1(C)C=Cc2c(O)cc(CCCCC)cc2O1 (racemic)
- IC50 [1]: Not Active
- IC90 [5]: 96.8 µM
- Activity [2]: Non-toxic
- IC50 [3, 12]: 60.5 µM
- IC50 [4]: Not Active
- IC50 [6]: 24.4 µM
- IC50 [7]: Not Active
- IC50 [10]: 60.5 µM
- IC50 [8]: Not Active
- IC50 [9, 15]: 29.6 µM

SMILES: CCCCCc1cc2c(c(O)c1C(=O)O)-c1cc(C)c(O)cc1C(C)(C)O2 [8-HYDROXYCANNABINOLIC ACID A]
- IC50 [1]: Not Active
- Activity [2]: Non-toxic
- IC50 [3]: Not Active
- IC50 ([4]; Escherichia coli, ATCC 35218, read-out: IC50): 54 µM
- IC50 [10]: 54 µM
- IC50 [9, 15]: 3.5 µM

SMILES: C[C@@H]1[C@H](O)[C@@H](C)/C=C/C=C/C=C/C=C/C=C/C=C/C=C/[C@H](O[C@@H]2O[C@H](C)[C@@H](O)[C@H](N)[C@@H]2O)C[C@@H]2O[C@](O)(C[C@@H](O)C[C@@H](O)[C@H](O)CC[C@@H](O)C[C@@H](O)CC(=O)O[C@H]1C)C[C@H](O)[C@H]2C(=O)O [AMPHOTERICIN B]
- IC50 [10]: 0.7 µM

SMILES: O=C(O)c1cn(C2CC2)c2cc(N3CCNCC3)c(F)cc2c1=O [CIPROFLOXACIN]
- IC50 [1, 11]: 1.5 µM

SMILES: N=C(N)c1ccc(OCCCCCOc2ccc(C(=N)N)cc2)cc1 [PENTAMIDINE]
- IC50 [5]: 3.8 µM
- IC90 [5]: 19.1 µM
